This is an account of results in ChEMBL document CHEMBL1817588, “Design and synthesis of 1,3-biarylsulfanyl derivatives as new anti-breast cancer agents” (Bioorg Med Chem, 2011).

Experiment [1] relates to MCF7. Briefly: Antiproliferative activity against human MCF7 cells expressing estrogen receptor after 48 hrs by MTT assay. To be noted: MCF7, 48 h. The experiment is classed as functional, cell-based. The gist of the method: (§1)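 Cells seeded at 1×10^4/well in DMEM with 10% FBS for 24 h at 37 °C, then exposed to compounds for 48 h. MTT (5 mg/mL) added for 4 h. Formazan dissolved in DMSO and absorbance read at 540 nm. Routine culture used DMEM with 10% FBS, 5% CO2, reduced to 2% FBS for growth inhibition.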

Experiment [2] has as its system MDA-MB-231. Briefly: Antiproliferative activity against estrogen receptor-deficient human MDA-MB-231 cells […] after 48 hrs by MTT assay. Particulars: MDA-MB-231, 48 h. The experiment is classed as functional, cell-based. The gist of the method:
as §1
(In general: Formazan colour is commonly taken as a measure of viable cells.)

For experiment [3], the system named is Ishikawa. Briefly: Antiproliferative activity against human Ishikawa cells expressing estrogen receptor at 50 uM after 48 hrs by MTT assay. The experiment is classed as functional, cell-based.
Experiment [4] relates to Ishikawa. Nature of the experiment: Antiproliferative activity against human Ishikawa cells expressing estrogen receptor after 48 hrs by MTT assay. The experiment is classed as functional, cell-based. The gist of the method: as §1
Experiment [5] deals with MDA-MB-231. Nature of the experiment: Antiproliferative activity against estrogen receptor-deficient human MDA-MB-231 cells […] at 50 uM after 48 hrs by MTT assay. The experiment is classed as functional, cell-based.
The subject of experiment [6] is Bone. Briefly: Antiosteoporotic activity in Sprague-Dawley rat [45Ca] pre-labeled bone assessed as inhibition of PTH-induced bone resorption after 96 hrs.
Experiment [7] relates to Bone. Nature of the experiment: Antiosteoporotic activity in Sprague-Dawley rat [45Ca] pre-labeled bone assessed as inhibition of PTH-induced bone resorption after 96 hrs relative to control.
Experiment [8] concerns MCF7. Nature of the experiment: Antiproliferative activity against human MCF7 cells expressing estrogen receptor at 50 uM after 48 hrs by MTT assay. The experiment is classed as functional, cell-based.
The species named for experiment [9] is Rattus norvegicus. Briefly: Displacement of [3H]-estradiol from estrogen receptor in rat uteri after 18 hrs by scintillation counting relative to 17beta-estradiol. The gist of the method: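 Cytosol from uteri of immature 20–21-day-old rats, in TEA buffer pH 7.4 (10 mM Tris, 1.5 mM EDTA, 0.02% azide). Incubated in triplicate with fixed 3H-estradiol ± competitor (DMF ≤5% final) for 18 h at 4 °C. Free ligand removed with dextran-coated charcoal (15 min, 800g 10 min), then supernatant counted. RBA taken at 50% inhibition from the bound-versus-log concentration plot.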

In experiment [10] the test system is Rattus norvegicus. Nature of the experiment: Estrogenic activity in Sprague-Dawley rat assessed as increase in uterine weight administered as po daily once for 3 days relative to control. The experiment is classed as functional. Further details: concentration or dose not given beside the values. The gist of the method: (§2)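 Immature female Sprague-Dawley rats given oral dosing once daily for 3 days on days 28–30 of age. Antiestrogenic arm co-dosed ethynylestradiol 0.02 mg/kg in 10% ethanol-water. Autopsy 24 h after last dose (day 31). Uterus excised, blotted and weighed, with vaginal opening and cornification also scored. Inhibition computed as (E − T)×100/E versus ethynylestradiol alone. Estrogenic gain expressed as percent increase over vehicle control.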

Experiment [11] relates to Rattus norvegicus. Briefly: Antiestrogenic activity in Sprague-Dawley rat assessed as inhibition of uterine weight gain administered as po daily once for 3 days relative to 17alpha-ethynylestradiol. The experiment is classed as functional. The gist of the method:
as §2

The structures appear in SMILES notation. Activity calls are given as the source filed them. No cut-off for these calls is given here.

By IC50 is commonly meant the concentration that inhibits the measured activity by half. Regarding `COc1ccc(C(=O)CC(Sc2ccccc2)c2ccccc2)cc1` (configuration not stated), the IC50 in the experiment on MCF7 [1] was 29 µM; with MDA-MB-231 [2] it was 41 µM. Moreover, in the experiment with Ishikawa [3], the result was inactive.
On to `COc1ccc(C(CC(=O)c2ccccc2)Sc2ccc(Cl)cc2)cc1` (configuration not stated), for which the results for the IC50 in the experiment on MCF7 [1], in the experiment with Ishikawa [4] and with MDA-MB-231 [2] were 25 µM, 22 µM and 36 µM, respectively.
As for `CCSC(CC(=O)c1ccc(OC)cc1)c1ccc(OC)cc1` (configuration not stated), in the experiment with MCF7 [1], half-maximal inhibition (IC50) required 27 µM. Also, the result with Ishikawa [3] and with MDA-MB-231 [5] was inactive.
Turning to `O=C(c1ccc(OCCN2CCCCC2)cc1)c1c(-c2ccc(O)cc2)sc2cc(O)ccc12` [RALOXIFENE], in the experiment on Bone [6], the T/C is 0.62. For the same compound, the “inhibition (INH)” value in the experiment with Bone [7] was 38%.
With `O=C(CC(Sc1ccc(Cl)cc1)c1ccccc1)c1ccc(Cl)cc1` (configuration not stated), the 50% inhibitory concentration (IC50) in the experiment on MCF7 [1] is 28 µM; in the experiment on Ishikawa [4], 24 µM; with MDA-MB-231 [2] it was 31 µM.
On the same counts, the results for `O=C(CC(Sc1ccc(Cl)cc1)c1ccccc1)c1ccc([N+](=O)[O-])cc1` (configuration not stated) are 25 µM, 21 µM and 29 µM.
On the same counts, the results for `O=C(CC(Sc1ccccc1)c1ccccc1)c1ccc2ccccc2c1` (configuration not stated) are 30 µM, 26 µM and 48 µM.
As to `O=C(CC(Sc1ccccc1)c1ccccc1)c1ccc(O)cc1` (configuration not stated), the values for the IC50 with MCF7 [1] and in the experiment with MDA-MB-231 [2] were 24 µM and 38 µM, respectively. Moreover, the outcome with Ishikawa [3] was inactive.
With `COc1ccc(C(CC(=O)c2ccc(Cl)cc2)Sc2ccccc2)cc1` (configuration not stated), in the experiment on Ishikawa [4], the IC50 turned out to be 25 µM. Also, the outcome in the experiment on MCF7 [8] and in the experiment with MDA-MB-231 [5] was inactive.
Turning to `COc1ccc(C(CC(=O)c2ccccc2)SCCC(=O)O)cc1` (configuration not stated), the figures for the IC50 in the experiment on Ishikawa [4] and in the experiment on MDA-MB-231 [2] were 24 µM and 44 µM, respectively. Also, the result with MCF7 [8] was inactive.
On the same counts, the results for `O=C(CC(Sc1ccc([N+](=O)[O-])cc1)c1ccccc1)c1ccccc1` (configuration not stated) are 23 µM, 44 µM and “inactive”.
Turning to `O=C(CC(Sc1ccccc1)c1ccccc1)c1cccc(Cl)c1` (configuration not stated), the half-maximal inhibitory concentration (IC50) in the experiment on MCF7 [1] stood at 29 µM; in the experiment on Ishikawa [4], 29 µM; in the experiment on MDA-MB-231 [2], 32 µM.
`Cc1cccc(SC(CC(=O)c2ccccc2)c2ccc(O)cc2)c1` (configuration not stated): the figures for the IC50 in the experiment on MCF7 [1], with Ishikawa [4] and in the experiment with MDA-MB-231 [2] were 25 µM, 22 µM and 35 µM, respectively.
With `CSC(CC(=O)c1ccccc1)c1ccccc1` (configuration not stated), the IC50 with MCF7 [1] and in the experiment with Ishikawa [4] was 25 µM in each case. In addition, the result with MDA-MB-231 [5] was inactive.
Consider `CC/C(=C(\c1ccccc1)c1ccc(OCCN(C)C)cc1)c1ccccc1` [TAMOXIFEN], for which the IC50 with MCF7 [1] stood at 12.5 µM; in the experiment on Ishikawa [4], 22.5 µM. The compound further showed an RBA in the experiment listed under Rattus norvegicus [9] of 2.2%. In the experiment on Rattus norvegicus [10], the Activity is on record as 155%. For the same compound, the “inhibition (INH)” value with Rattus norvegicus [11] amounted to 49%.
In the case of `O=C(CC(Sc1ccccc1)c1ccccc1)c1cccc([N+](=O)[O-])c1` (configuration not stated), the half-inhibitory concentration (IC50) with MCF7 [1] was determined as 25 µM; in the experiment with Ishikawa [4] it was 21 µM; in the experiment with MDA-MB-231 [2], 38 µM.
`COc1ccc(C(=O)CC(Sc2ccc(Cl)cc2)c2ccccc2)cc1` (configuration not stated) had an IC50 with Ishikawa [4] of 22 µM. Also, the outcome in the experiment on MCF7 [8] and in the experiment on MDA-MB-231 [5] was inactive.
Turning to `Cc1ccc(C(CC(=O)c2cccc(Cl)c2)Sc2ccccc2)cc1` (configuration not stated), the IC50 with MCF7 [1] worked out at 25 µM; with Ishikawa [4], 28 µM; in the experiment with MDA-MB-231 [2], 36 µM.
For `O=C(O)CCSC(CC(=O)c1ccccc1)c1ccccc1` (configuration not stated), the IC50 in the experiment on Ishikawa [4] was 23 µM; in the experiment with MDA-MB-231 [2], 42 µM. Moreover, the outcome with MCF7 [8] was inactive.
In the case of `COc1ccc(C(CC(=O)c2ccccc2)Sc2ccc(C)cc2)cc1` (configuration not stated), the IC50 in the experiment on MCF7 [1] was found to be 23 µM; in the experiment with Ishikawa [4], 17 µM; in the experiment with MDA-MB-231 [2] it was 45 µM.
`CCSC(CC(=O)c1ccccc1)c1ccc(OC)cc1` (configuration not stated) showed an IC50 in the experiment with MCF7 [1] of 24 µM. In addition, the outcome in the experiment on Ishikawa [3] and in the experiment with MDA-MB-231 [5] was inactive.
In the case of `Cc1ccc(SC(CC(=O)c2cccc(Cl)c2)c2ccc(C)cc2)cc1` (configuration not stated), the IC50 in the experiment with MCF7 [1] worked out at 27 µM; in the experiment on MDA-MB-231 [2], 41 µM. For the same compound, the outcome in the experiment on Ishikawa [3] was inactive.
